Measurements taken from ChEMBL document CHEMBL3627690, “Scaffold-Hopping and Structure-Based Discovery of Potent, Selective, And Brain Penetrant N-(1H-Pyrazol-3-yl)pyridin-2-amine Inhibitors of Dual Leucine Zipper Kinase (DLK, MAP3K12)” (J Med Chem, 2015).
pEC50, pIC50: −log10 of the molar value. The source made the active and inactive calls. The rule behind the calls is not given here.

How the values were obtained:
[1] = Volume of distribution at steady state in […] rat at 0.4 or 1 mg/kg, iv and 1 or 5 mg/kg, po; format: ADME, organism-based; conditions: in vivo, read-out: Vdss
Summary of the method: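 Rat PK: iv dosing at 0.4 or 1 mg/kg as a 60% PEG solution, po dosing at 1 or 5 mg/kg as an aqueous suspension with 1% methylcellulose.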

[2] = biological target: c-Jun N-terminal kinase, JNK (Homo sapiens) (UniProt P45983+P53779+P45984); assay: Inhibition of Myc CA-JNK (unknown origin) transfected in HEK293 cells assessed as reduction of phosphorylation of c-Jun at 10 uM incubated for 5 hrs measured by Western blot analysis; format: cell-based
Summary of the method: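 HEK293 cells were transfected with constitutively active JNK 24 h before compound treatment. Cells were then exposed to compound for 5 h.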

[3] = biological target: Serine/threonine-protein kinase MARK2 (Homo sapiens) (UniProt Q7KZI7); assay: Inhibition of MARK2 (unknown origin) at 1 uM by FRET method
Summary of the method: (§1)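 SelectScreen panel of 58 kinases, each tested at a single 1 µM compound concentration. Read-out was Z′-LYTE FRET of labeled peptide phosphorylation, run by the vendor's protocols, reported as percent inhibition.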

[4] = biological target: Hepatocyte growth factor receptor (Homo sapiens) (UniProt P08581); assay: Inhibition of Met (unknown origin) at 1 uM by FRET method
Summary of the method: (§2)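 Single-point screen at 1 uM against a panel of 58 representative kinases. Readout was labeled-peptide phosphorylation by FRET (Z′-LYTE), using the vendor's protocols.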

[5] = biological target: Serine/threonine-protein kinase mTOR (Homo sapiens) (UniProt P42345); assay: Inhibition of mTOR (unknown origin) at 1 uM by FRET method; summary of the method: as §2
[6] = biological target: Platelet-derived growth factor receptor beta (Homo sapiens) (UniProt P09619); assay: Inhibition of PDGFRbeta (unknown origin) at 1 uM by FRET method; summary of the method: as §2
[7] = biological target: Rho-associated protein kinase 1 (Homo sapiens) (UniProt Q13464); assay: Inhibition of ROCK1 (unknown origin) at 1 uM by FRET method; summary of the method: as §2
[8] = biological target: High affinity nerve growth factor receptor (Homo sapiens, UniProt P04629); assay: Inhibition of TrkA (unknown origin) at 1 uM by FRET method; summary of the method: as §2
[9] = biological target: Tyrosine-protein kinase ABL1 (Homo sapiens) (UniProt P00519); assay: Inhibition of Abl (unknown origin) at 1 uM by FRET method; summary of the method: as §1
[10] = biological target: Serine/threonine-protein kinase Chk1 (Homo sapiens) (UniProt O14757); assay: Inhibition of CHK1 (unknown origin) at 1 uM by FRET method; summary of the method: as §1
[11] = biological target: T1, Macrophage colony-stimulating factor 1 receptor (Homo sapiens, UniProt P07333); assay: Inhibition of CSF1R (unknown origin) at 1 uM by FRET method; summary of the method: as §1
[12] = biological target: Dual specificity tyrosine-phosphorylation-regulated kinase 3 (Homo sapiens) (UniProt O43781); assay: Inhibition of DYRK3 (unknown origin) at 1 uM by FRET method; summary of the method: as §1
[13] = biological target: Ephrin type-A receptor 2 (Homo sapiens) (UniProt P29317); assay: Inhibition of EphA2 (unknown origin) at 1 uM by FRET method; summary of the method: as §1
[14] = biological target: Mitogen-activated protein kinase 3 (Homo sapiens) (UniProt P27361); assay: Inhibition of ERK1 (unknown origin) at 1 uM by FRET method; summary of the method: as §1
[15] = biological target: Insulin-like growth factor 1 receptor (Homo sapiens) (UniProt P08069); assay: Inhibition of IGF1R (unknown origin) at 1 uM by FRET method; summary of the method: as §1
[16] = biological target: Tyrosine-protein kinase JAK3 (Homo sapiens) (UniProt P52333); assay: Inhibition of JAK3 (unknown origin) at 1 uM by FRET method; summary of the method: as §1
[17] = biological target: Tyrosine-protein kinase Lck (Homo sapiens) (UniProt P06239); assay: Inhibition of Lck (unknown origin) at 1 uM by FRET method; summary of the method: as §1
[18] = biological target: T1, Macrophage colony-stimulating factor 1 receptor; assay: Inhibition of CSF1R (unknown origin) by FRET method
[19] = biological target: Glycogen synthase kinase-3 beta (Homo sapiens, UniProt P49841); assay: Inhibition of GSK3beta (unknown origin) by FRET method
[20] = biological target: Mast/stem cell growth factor receptor Kit (Homo sapiens, UniProt P10721); assay: Inhibition of Kit (unknown origin) by FRET method
[21] = biological target: Mitogen-activated protein kinase 9 (Homo sapiens, UniProt P45984); assay: Inhibition of JNK2 (unknown origin) by FRET method
Summary of the method: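 JNK1, JNK2 and JNK3 IC50 values came from a 10-point dose–response enzymatic assay.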

[22] = biological target: Mitogen-activated protein kinase kinase kinase 9 (Homo sapiens, UniProt P80192); assay: Inhibition of MLK1 (unknown origin) by FRET method
Summary of the method: (§3)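 Biochemical IC50 determination from a 10-point dose-response in an enzymatic Z′-LYTE assay. Labeled-peptide phosphorylation was read by FRET under the vendor's protocols.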

[23] = biological target: T2, Mitogen-activated protein kinase kinase kinase 10 (Homo sapiens, UniProt Q02779); assay: Inhibition of MLK2 (unknown origin) by FRET method; summary of the method: as §3
[24] = Neuroprotective activity in Wistar rat DRG neuronal cells by neurodegeration assay; format: functional, cell-based
[25] = Cmax in mouse at 50 mg/kg, po; format: ADME, organism-based; design: dose 50 mg/kg, route oral; conditions: in vivo
Summary of the method: (§4)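 C57/Bl6 mice were given a single 50 mg/kg oral dose as an MCT suspension. Plasma was sampled over 0–6 h for Cmax, Tmax and AUC0–6h.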

[26] = AUC (0 to 6 h) in mouse at 50 mg/kg, po; format: ADME, organism-based; design: dose 50 mg/kg, time < 6 hr, route oral; conditions: in vivo; summary of the method: as §4
Mus musculus = assay: Reduction of p-c-Jun level in retina of optic nerve crush injury mouse model at 75 mg/kg, po administered 30 mins prior to nerve crush injury measured at 6 hrs by MSD ELISA; format: functional, organism-based
Summary of the method: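 C57/Bl6 mice were dosed orally with a methylcellulose suspension or vehicle 30 min before optic nerve crush. Retinal p-c-Jun was measured 6 h after injury by MSD ELISA. Values are expressed relative to uncrushed vehicle controls as mean ± SEM with individual animals.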

[27] = biological target: T2, Mitogen-activated protein kinase kinase kinase 10; conditions: 1 uM
[28] = biological target: Proto-oncogene tyrosine-protein kinase Src (Homo sapiens, UniProt P12931); conditions: 1 uM

T1 sequence (P07333 whole entry): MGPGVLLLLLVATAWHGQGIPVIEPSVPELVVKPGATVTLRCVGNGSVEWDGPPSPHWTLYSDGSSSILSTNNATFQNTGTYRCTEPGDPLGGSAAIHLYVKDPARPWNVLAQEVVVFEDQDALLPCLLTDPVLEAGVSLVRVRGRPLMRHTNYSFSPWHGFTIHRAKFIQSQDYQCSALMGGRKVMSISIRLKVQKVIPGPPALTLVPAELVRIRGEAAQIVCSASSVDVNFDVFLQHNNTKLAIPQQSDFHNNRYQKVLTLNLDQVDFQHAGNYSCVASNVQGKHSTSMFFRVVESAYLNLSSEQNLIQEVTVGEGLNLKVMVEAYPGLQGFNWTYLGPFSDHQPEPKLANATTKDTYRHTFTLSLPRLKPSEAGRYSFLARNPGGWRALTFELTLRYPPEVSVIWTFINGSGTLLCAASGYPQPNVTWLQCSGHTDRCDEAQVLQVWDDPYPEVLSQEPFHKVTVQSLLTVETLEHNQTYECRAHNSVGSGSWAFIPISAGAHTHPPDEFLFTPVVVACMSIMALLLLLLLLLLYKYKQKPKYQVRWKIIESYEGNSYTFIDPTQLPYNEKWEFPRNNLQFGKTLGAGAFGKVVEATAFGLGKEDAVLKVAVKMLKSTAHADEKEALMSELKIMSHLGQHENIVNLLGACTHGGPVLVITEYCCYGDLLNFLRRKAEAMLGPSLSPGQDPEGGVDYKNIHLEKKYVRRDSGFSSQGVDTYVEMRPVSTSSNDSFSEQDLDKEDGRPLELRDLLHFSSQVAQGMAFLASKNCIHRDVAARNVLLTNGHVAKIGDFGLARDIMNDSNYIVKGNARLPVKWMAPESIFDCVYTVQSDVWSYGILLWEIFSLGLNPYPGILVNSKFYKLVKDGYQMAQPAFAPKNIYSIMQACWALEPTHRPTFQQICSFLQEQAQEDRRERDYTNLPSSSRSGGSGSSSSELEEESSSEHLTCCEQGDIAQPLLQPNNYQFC
Chain of Rho-associated protein kinase 1 (Homo sapiens) (Q13464 2-1354 limits assumed): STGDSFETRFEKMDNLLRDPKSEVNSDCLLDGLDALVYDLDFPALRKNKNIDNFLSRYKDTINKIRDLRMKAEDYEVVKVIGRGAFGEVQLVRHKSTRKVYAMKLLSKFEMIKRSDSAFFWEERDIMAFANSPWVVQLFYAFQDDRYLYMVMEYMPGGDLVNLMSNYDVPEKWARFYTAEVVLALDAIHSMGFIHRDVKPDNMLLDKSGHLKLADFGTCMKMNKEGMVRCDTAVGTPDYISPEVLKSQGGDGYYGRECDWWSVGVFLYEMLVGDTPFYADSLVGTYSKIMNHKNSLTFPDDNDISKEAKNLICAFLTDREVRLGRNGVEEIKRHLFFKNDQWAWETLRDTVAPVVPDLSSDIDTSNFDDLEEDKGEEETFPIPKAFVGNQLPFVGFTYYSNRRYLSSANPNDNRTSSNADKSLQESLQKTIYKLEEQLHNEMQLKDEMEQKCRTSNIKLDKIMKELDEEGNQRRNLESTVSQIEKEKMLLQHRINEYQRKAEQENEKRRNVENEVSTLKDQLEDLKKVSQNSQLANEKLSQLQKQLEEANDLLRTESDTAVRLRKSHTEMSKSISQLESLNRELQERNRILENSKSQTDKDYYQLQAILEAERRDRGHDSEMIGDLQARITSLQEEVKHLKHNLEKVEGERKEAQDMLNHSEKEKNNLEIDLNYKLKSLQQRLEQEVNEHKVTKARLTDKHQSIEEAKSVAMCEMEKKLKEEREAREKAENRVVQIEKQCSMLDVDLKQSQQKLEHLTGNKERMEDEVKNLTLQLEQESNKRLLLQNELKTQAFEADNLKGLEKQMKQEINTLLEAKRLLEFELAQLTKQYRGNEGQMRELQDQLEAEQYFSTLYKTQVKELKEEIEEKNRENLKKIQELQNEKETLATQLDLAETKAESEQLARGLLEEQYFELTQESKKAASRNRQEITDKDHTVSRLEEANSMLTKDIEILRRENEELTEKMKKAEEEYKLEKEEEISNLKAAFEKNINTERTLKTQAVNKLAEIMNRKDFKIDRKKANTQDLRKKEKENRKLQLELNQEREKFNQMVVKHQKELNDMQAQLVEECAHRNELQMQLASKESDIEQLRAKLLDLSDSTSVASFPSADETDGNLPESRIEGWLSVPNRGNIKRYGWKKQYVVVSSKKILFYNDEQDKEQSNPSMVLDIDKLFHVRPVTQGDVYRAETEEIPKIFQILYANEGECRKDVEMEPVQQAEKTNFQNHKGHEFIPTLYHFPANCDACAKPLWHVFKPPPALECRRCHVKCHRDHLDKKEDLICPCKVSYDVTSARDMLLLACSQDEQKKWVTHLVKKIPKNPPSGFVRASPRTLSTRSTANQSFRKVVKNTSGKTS
Chain of Mitogen-activated protein kinase kinase kinase 9 (P80192 whole entry): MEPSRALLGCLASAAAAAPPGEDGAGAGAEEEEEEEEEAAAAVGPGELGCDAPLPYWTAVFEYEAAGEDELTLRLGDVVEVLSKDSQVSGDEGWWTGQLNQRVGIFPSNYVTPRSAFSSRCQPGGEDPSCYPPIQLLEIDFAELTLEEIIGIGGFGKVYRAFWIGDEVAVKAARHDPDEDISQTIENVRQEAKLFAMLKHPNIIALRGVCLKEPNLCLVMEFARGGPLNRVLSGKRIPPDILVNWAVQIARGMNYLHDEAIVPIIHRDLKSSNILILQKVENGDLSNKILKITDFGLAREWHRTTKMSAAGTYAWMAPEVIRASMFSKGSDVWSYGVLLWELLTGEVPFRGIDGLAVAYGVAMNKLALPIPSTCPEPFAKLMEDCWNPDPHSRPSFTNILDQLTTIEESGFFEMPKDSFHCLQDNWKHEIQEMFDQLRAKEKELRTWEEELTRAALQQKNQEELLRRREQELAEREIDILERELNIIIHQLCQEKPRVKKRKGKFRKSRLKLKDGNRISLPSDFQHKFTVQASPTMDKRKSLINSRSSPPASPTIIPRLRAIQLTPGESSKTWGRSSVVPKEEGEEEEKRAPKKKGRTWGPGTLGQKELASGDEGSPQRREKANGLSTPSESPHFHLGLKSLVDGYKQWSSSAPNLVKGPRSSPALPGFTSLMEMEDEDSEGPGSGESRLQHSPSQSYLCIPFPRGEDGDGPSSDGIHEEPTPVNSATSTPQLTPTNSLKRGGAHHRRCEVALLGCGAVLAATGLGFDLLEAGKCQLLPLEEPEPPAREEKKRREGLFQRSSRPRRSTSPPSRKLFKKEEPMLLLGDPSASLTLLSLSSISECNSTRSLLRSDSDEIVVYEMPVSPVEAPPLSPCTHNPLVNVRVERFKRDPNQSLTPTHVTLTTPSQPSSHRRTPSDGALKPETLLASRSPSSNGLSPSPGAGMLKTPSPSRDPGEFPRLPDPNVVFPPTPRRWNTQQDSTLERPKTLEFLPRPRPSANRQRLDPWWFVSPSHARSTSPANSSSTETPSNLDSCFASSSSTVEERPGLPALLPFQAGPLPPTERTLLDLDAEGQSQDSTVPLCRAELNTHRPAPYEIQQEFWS
Chain of Insulin-like growth factor 1 receptor (Homo sapiens) (P08069 31-736 limits assumed): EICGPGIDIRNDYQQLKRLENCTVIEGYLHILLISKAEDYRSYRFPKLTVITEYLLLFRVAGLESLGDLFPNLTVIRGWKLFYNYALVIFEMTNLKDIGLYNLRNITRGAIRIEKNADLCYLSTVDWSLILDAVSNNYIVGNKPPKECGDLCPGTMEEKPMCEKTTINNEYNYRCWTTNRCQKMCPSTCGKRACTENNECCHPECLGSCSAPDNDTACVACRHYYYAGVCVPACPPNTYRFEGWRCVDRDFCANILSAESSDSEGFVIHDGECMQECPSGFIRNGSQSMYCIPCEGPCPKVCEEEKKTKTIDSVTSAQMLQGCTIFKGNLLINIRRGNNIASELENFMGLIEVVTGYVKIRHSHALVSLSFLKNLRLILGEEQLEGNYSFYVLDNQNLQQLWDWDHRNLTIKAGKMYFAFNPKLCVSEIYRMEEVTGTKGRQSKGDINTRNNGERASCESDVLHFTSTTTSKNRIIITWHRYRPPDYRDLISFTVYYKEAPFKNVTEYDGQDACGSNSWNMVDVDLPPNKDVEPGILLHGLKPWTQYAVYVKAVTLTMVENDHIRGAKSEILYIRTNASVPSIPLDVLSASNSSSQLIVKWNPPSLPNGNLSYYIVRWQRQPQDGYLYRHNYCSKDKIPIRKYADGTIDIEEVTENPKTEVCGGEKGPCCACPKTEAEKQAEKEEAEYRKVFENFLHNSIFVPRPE
Chain of Insulin-like growth factor 1 receptor (Homo sapiens) (P08069 741-1367 limits assumed): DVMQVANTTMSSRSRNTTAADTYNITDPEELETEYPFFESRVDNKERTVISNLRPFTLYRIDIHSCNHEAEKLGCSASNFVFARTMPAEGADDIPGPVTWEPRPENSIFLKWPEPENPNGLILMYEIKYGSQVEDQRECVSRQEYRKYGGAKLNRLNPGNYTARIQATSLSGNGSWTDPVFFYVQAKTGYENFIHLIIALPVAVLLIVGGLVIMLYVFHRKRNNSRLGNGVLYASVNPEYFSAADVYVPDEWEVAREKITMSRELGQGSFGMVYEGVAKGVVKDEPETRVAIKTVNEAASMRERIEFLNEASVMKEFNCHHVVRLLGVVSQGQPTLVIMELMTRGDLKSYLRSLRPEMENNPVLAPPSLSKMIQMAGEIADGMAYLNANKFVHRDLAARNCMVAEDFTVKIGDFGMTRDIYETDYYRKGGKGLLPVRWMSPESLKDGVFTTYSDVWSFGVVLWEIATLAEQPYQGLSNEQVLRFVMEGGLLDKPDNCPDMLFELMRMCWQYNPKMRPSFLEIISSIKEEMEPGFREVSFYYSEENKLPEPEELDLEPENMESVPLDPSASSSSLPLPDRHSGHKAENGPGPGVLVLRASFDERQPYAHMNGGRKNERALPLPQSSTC

With `N#Cc1ccnc(Nc2cc(C3CCN(C4COC4)CC3)n(C3CCCC3)n2)c1` the Vd [1] was 4.4 L/kg, the inhibition [2] was “inactive” and the inhibition [3] was 3%. It also gave an inhibition [4] of 23.4%, an inhibition [5] of 9.2% and an inhibition [6] of 23.8%. It also gave an inhibition [7] of -3%, an inhibition [8] of 63.3% and an inhibition [9] of 8.4%. For the same compound, the inhibition [10] was -2.3%, the inhibition [11] was 51.8% and the inhibition [12] was 0.3%. It also gave an inhibition [13] of 23%, an inhibition [14] of 0.6% and an inhibition [15] of 37%. For the same compound, the inhibition [16] was 12.5%, the inhibition [17] was 37.5% and the pIC50 [18] was 7.24. It also gave a pIC50 [19] of 6.17, a pIC50 [20] of 6.27 and a pIC50 [21] of 5.30. It also gave a pIC50 [22] of under 5.00, a pIC50 [23] of under 5.00 and a pEC50 [24] of 5.67. For the same compound, the Cmax [25] was 5.9 µM, the AUC(0-t) at 6 h [26] was 15.8 µM·h and the Activity (Mus musculus) was “Active”. For the same compound, the inhibition [27] was 1.6% and the inhibition [28] was 55.4%.
